Here are results for 36 sequences from the array DNA melting data of Ke et al. (doi:10.1101/2024.01.08.574731).

Data set [1] in a line: melting temperature; fluorescence melt of hairpins on a sequencing array, two-state fit, raised by 9.35 °C to match UV melts. The note with it: sodium 0.088 M. The essentials: (§1)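 To match UV melts, fitted temperatures were raised by 9.35 °C. These fits were bootstrapped two-state models that gave melting temperature and folding enthalpy, combined by inverse variance over four replicates. The input was normalised Cy3 fluorescence of library hairpins with annealed Cy3 and quencher oligos on a sequenced MiSeq flow cell, imaged in 50 mM Na-HEPES pH 8.0, 25 mM NaCl in 2.5 °C steps up to 60 °C.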

Data set [2] in a line: folding enthalpy; higher = less favourable; fluorescence melt of hairpins on a sequencing array, two-state fit. The note with it: sodium 0.088 M. The gist of the method:
as §1

As for GTCAGCGAAAGCTAAGAC ((((((....)))..))), the Tm in data set [1] turned out to be 41.5 °C. The folding enthalpy in data set [2] was -16.7 kcal/mol.
The matching figures for GTCAGCGAAAGCTATGAC ((((((....)))..))): 44.2 °C and -20.6 kcal/mol.
Turning to GTCAGCGAAAGCTCAGAC ((((((....)))..))), the Tm in data set [1] amounted to 34.5 °C. The folding enthalpy in data set [2] was -15.8 kcal/mol.
As for GTCAGCGGAAACACTGAC (((((.(....).))))), the Tm in data set [1] stood at 47.2 °C. Further, the folding enthalpy in data set [2] is -40.7 kcal/mol.
On to GTCAGCGGAAACGCTAAC ((.((((....)))).)), for which, in data set [1], the Tm was found to be 37.4 °C. Further, the folding enthalpy in data set [2] is -15.2 kcal/mol.
The matching figures for GTCAGCGGAAACGTTGAC ((((.((....)).)))): 52.9 °C and -43.5 kcal/mol.
Take GTCAGCTCGAAAGAGGAC (((..(((....)))))): in data set [1], the Tm was 33.4 °C. In data set [2], the folding enthalpy was -17.7 kcal/mol.
GTCAGGGCGAAAGCCGAC (((..(((....)))))): the Tm in data set [1] was 48.7 °C. Besides, the folding enthalpy in data set [2] was -14.7 kcal/mol.
On to GTCAGGGGAAACTCTGAC (((((.(....).))))), for which, in data set [1], the Tm came out at 48.9 °C. Moreover, the folding enthalpy in data set [2] was -33.4 kcal/mol.
With GTCAGTCGAAAGACCGAC (((.(((....))).))), in data set [1], the Tm came out at 47.4 °C. Moreover, the folding enthalpy in data set [2] was -22.1 kcal/mol.
The matching figures for GTCAGTGCGAAAGCAGAC (((..(((....)))))): 39.6 °C and -14.4 kcal/mol.
With GTCAGTGGAAACGTTGAC ((((..(....)..)))), the Tm in data set [1] came to 34.9 °C. In addition, the folding enthalpy in data set [2] was -21.1 kcal/mol.
The matching figures for GTCATAGGAAACTACGAC (((.(((....))).))): 30.8 °C and -16.5 kcal/mol.
As for GTCATAGGAAACTATGAC (((((((....))))))), in data set [1], the Tm is 55.9 °C. Moreover, the folding enthalpy in data set [2] is -39.3 kcal/mol.
For GTCATAGGAAACTGTGAC ((((.((....)).)))) the same measures were 46.4 °C and -32.1 kcal/mol.
On to GTCATCGAAAGATCAGAC ((((((....)))..))), for which the Tm in data set [1] was determined as 26.5 °C. Besides, the folding enthalpy in data set [2] is -16.7 kcal/mol.
The matching figures for GTCATCGAAAGATGAGAC ((((((....)))..))): 40.7 °C and -13.7 kcal/mol.
Turning to GTCATCGAAAGATGTGAC ((((((....)))..))), the Tm in data set [1] amounted to 35.7 °C. Besides, the folding enthalpy in data set [2] was -13.4 kcal/mol.
For GTCATCGAAAGATTTGAC ((((((....)))..))) the same measures were 29.4 °C and -13.2 kcal/mol.
For GTCATCTCGAAAGAGGAC (((..(((....)))))) the same measures were 39.4 °C and -20.9 kcal/mol.
The matching figures for GTCATGCGAAAGCACGAC (((.(((....))).))): 52.3 °C and -27.5 kcal/mol.
Take GTCATGGCGAAAGCCGAC (((..(((....)))))): in data set [1], the Tm came out at 42.6 °C. For the same sequence, the folding enthalpy in data set [2] was -13.4 kcal/mol.
The matching figures for GTCATTGGAAACAATGGC (.(((((....))))).): 47.6 °C and -28.6 kcal/mol.
Take GTCCAACGAAAGTTGAC (((.(((....)))))): in data set [1], the Tm turned out to be 45 °C. In data set [2], the folding enthalpy is -14.7 kcal/mol.
Turning to GTCCAACGAAAGTTTGAC (((.(((....))).))), in data set [1], the Tm is 42 °C. Besides, the folding enthalpy in data set [2] was -27.7 kcal/mol.
Take GTCCAAGGAAACCTGGAC (((((.(....).))))): the Tm in data set [1] came out at 46.8 °C. In addition, in data set [2], the folding enthalpy was -27.7 kcal/mol.
As for GTCCACCGAAAGGTCGAC (((.(((....))).))), in data set [1], the Tm is 44 °C. Further, the folding enthalpy in data set [2] was -27.2 kcal/mol.
Turning to GTCCACGGAAACACGGAC ((((..(....)..)))), the Tm in data set [1] amounted to 37.2 °C. Besides, the folding enthalpy in data set [2] is -18.4 kcal/mol.
The matching figures for GTCCAGGGAAACCTGGGC (.(((((....))))).): 56.5 °C and -33.1 kcal/mol.
For GTCCCAACGAAAGTTGAC (((..(((....)))))) the same measures were 25 °C and -9.31 kcal/mol.
In the case of GTCCCAGGAAACCAGGAC ((((..(....)..)))), in data set [1], the Tm is 35.6 °C. Also, the folding enthalpy in data set [2] was -21.2 kcal/mol.
As for GTCCCCCGAAAGGGAGAC (((.(((....))).))), the Tm in data set [1] amounted to 56.6 °C. Also, the folding enthalpy in data set [2] is -30.1 kcal/mol.
The matching figures for GTCCCCCGAAAGGGCGAC (((.(((....))).))): 49.1 °C and -21.6 kcal/mol.
On to GTCCCCCGAAAGGGGAC (((.(((....)))))), for which the Tm in data set [1] came out at 67.2 °C. Also, in data set [2], the folding enthalpy was -19.9 kcal/mol.
The matching figures for GTCCCCGAAAGGGAGAC ((((((....))).))): 53.7 °C and -30 kcal/mol.
For GTCCCCGAAAGGGATGAC ((((((....)))..))) the same measures were 44.8 °C and -14.6 kcal/mol.
